Screening results: PubChem BioAssay, several laboratories
Most compounds without a hit are left out; they make up all but 4.6% or so of the library.
UCH37 inh: inhibitors of human deubiquitinating enzyme UCH37; Q9Y5K5; purified proteasome/UCH37, Ub-AMC cleavage fluorescence; inhibition, % (no concentration beside the values); 330,000 tested, 0.33% active; AID 588478;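 active means mean inhibition over replicate wells above about 20%, limit read from the data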;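 further: 0% = compound-free wells with enzyme and 100% = wells lacking proteasome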
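Signal – fluorescence, ex 355 nm, em 460 nm · System – Proteasome-bound UCH37 · Input – 0.15 nM proteasome as dispensed · Timing – 30 min preincubation with enzyme, 25 min cleavage at room temperature · Read-out basis – percent inhibition of cleavage signal versus uninhibited and no-proteasome wells · Medium – Tris-HCl pH 7.4 with ATP-MgCl2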
FAS TE block: FAS thioesterase (human) inhibition; recombinant FAS-TE, OMFH fluorogenic substrate, fluorescence endpoint; inhibition, % at 15 µM; 360,000 tested, 0.67% active;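 active means compounds whose normalised, plate-corrected inhibition of enzyme fluorescence in the single-dose primary screen is 50% or more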;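 further: 0% = DMSO with enzyme and 100% = substrate without enzyme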
ALR inh: blocks human ALR sulfhydryl oxidase activity; inhibition, % (no concentration beside the values); purified ALR, DTT oxidation, H2O2 HRP-luminol luminescence; 290,000 tested, 3.8% active;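 active means mean replicate inhibition above about 79%, with every replicate also reaching it, limit read from the data; inconclusive means only one of the two criteria met; inactive means mean below limit and not every replicate reaching it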
HDAC3 inh: inhibitors of human histone deacetylase 3 | inhibition, % at 8.3 µM | O15379 | 320,000 tested, 0.15% active | recombinant HDAC3, fluorogenic peptide/trypsin coupled, fluorescence | AID 2718; in the data active means inhibition above about 26%, passing the limit was not always enough; inconclusive means no clear call, values can overlap the other calls
Target sequence (O15379 whole entry, looked up): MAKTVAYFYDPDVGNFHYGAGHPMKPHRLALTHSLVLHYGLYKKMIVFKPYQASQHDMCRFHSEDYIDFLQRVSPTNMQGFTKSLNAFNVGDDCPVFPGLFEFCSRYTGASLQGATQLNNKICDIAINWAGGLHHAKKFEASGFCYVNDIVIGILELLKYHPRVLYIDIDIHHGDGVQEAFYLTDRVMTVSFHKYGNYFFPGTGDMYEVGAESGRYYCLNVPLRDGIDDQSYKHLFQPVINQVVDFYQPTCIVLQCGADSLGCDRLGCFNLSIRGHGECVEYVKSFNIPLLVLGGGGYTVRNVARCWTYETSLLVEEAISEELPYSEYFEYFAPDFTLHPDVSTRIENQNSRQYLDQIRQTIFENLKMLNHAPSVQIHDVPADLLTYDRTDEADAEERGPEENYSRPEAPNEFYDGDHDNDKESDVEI
Rtt109 Vps75: C. albicans Rtt109 histone acetyltransferase inhibition | purified Rtt109/Vps75, ThioGlo CoA-SH fluorescence, 4 h | inhibition, % at 34.9 µM | 330,000 tested, 0.16% active;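 active means inhibition of at least 50% in every replicate; inconclusive means best replicate reaches 50% inhibition but some replicates fall short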
PfM18AAP inh: blocks P. falciparum M18 aspartyl aminopeptidase. recombinant PfM18AAP, H-Glu-NHMec fluorogenic cleavage. inhibition, % at 7.35 µM. 290,000 tested, 1.2% active;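 active means inhibition above the campaign mean inhibition over all tested compounds plus 3 SD, cut at about 28% in these data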;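 further: 0% = plate median of test compound wells and 100% = 2 mM ZnCl2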
* = called active by the depositor; i = inactive; u = inconclusive; x = no result given.

SMILES	UCH37 inh	FAS TE block	ALR inh	HDAC3 inh	Rtt109 Vps75	PfM18AAP inh
CN(C)C(CNC(=O)c1ccc(C2SCCS2)cc1)c1ccccc1 (stereo unspecified)	0	-3	20	54*	-9	-3
COc1ccc(C(=O)c2c(C(F)(F)F)oc3c2C(=O)c2ccccc2C3=O)cc1OC	16	19	-46	-2	13	-3
COc1ccccc1N1CCN(CCN(C(=O)c2ccc(F)cc2)c2ccccn2)CC1	5	-2	94*	3	4	x
O=C(CSCc1ccc(Cl)cc1)NN=Cc1ccco1	2	x	x	x	x	x
CCOC(=O)COc1ccccc1/C=C\[N+](=O)[O-]	x	-9	23	-2	4	32*
COc1ccc(CNC(=S)Nc2ccc(-c3ccccc3)cc2)cc1	3	13	95*	-7	17	-2
CN(CC(=O)NCCN1CCN(c2ccccc2)CC1)S(=O)(=O)c1ccc2c(c1)CCC(=O)N2	4	-9	98*	0	-4	12
CCN(CC)S(=O)(=O)c1cccc(C(=O)N/N=C/c2ccc(OC)c(O)c2)c1	x	-7	97*	10	5	-3
Cc1cccc(NC(=O)CC(=O)Nc2cccc(C)c2)c1	6	2	-1	2	0	6
O=C(CSC1=NS(=O)(=O)c2ccccc21)Nc1ccccc1	5	-21	99*	13	10	-8
CCc1nnc(SCC(=O)Nc2ccc(C(C)=O)cc2)nc1CC	x	-9	99*	1	12	x
CCc1cc2c(=O)n(Cc3ccco3)c(SCc3c(C)noc3C)nc2s1	5	14	99*	0	-1	-44
CC(C)c1ccc(NC2CCCN(C(=O)CCN3CCCO3)C2)cc1 (stereo unspecified)	2	-8	67	0	-2	-7
CCCNC(=O)c1cc2c3ccccc3n(C)c2s1	-3	-1	99*	2	1	5
COc1cc(O)c(C(CCN2CCOCC2)c2ccc(N(C)C)cc2)c(OC)c1 (stereo unspecified)	5	-5	99*	0	0	x
CN(Cc1ccccc1)C(=O)c1[nH]cnc1C(=O)N[C@@H](Cc1ccccc1)C(=O)OCc1ccccc1	2	24	8	33*	5	-3
CC(OC(=O)c1ccc(NC(=O)CC#N)cc1)C(=O)NCCC1=CCCCC1 (stereo unspecified)	15	-1	98*	0	0	x
C=C(C)C(=O)NNc1ccccc1	1	-3	31	1	1	-7
CC(=O)Nc1ccc(C(=O)n2cnc3cc(C)c(C)cc32)cc1	0	-1	99*	2	-3	3
COc1cc(/C=C/C(=O)OCC(=O)N2CCN(C(=O)c3ccco3)CC2)ccc1O	-12	-8	99*	-1	-8	3
Cc1nc2ccccn2c1-c1csc(Nc2cccc(C(=O)O)c2)n1	-10	-7	23	-2	1	31*
O=c1oc2cc(O)ccc2cc1-c1ccccc1	i	-5	91*	-334	i	4
CC(=NNc1nc(-c2ccccc2)c(CC(=O)O)s1)c1ccccc1	8	x	x	x	x	x
CCN(CC)c1ccc2cc(NC(=O)CCC(=O)O)c(=O)oc2c1	i	-18	99*	-3	i	7
COc1cc2c(=O)n(CCCN3CCOCC3)c(=S)[nH]c2c(OC)c1OC	8	-4	95*	7	5	4
SMILES	UCH37 inh	FAS TE block	ALR inh	HDAC3 inh	Rtt109 Vps75	PfM18AAP inh
Oc1ccc(Br)cc1C=NNC(=S)NCCc1ccccc1	1	x	x	x	x	x
Cn1c2ccccc2c2cc(C(=O)NNC(=O)CCl)sc21	-25	-1	35	6	6	10
CC(=O)C1C(=O)c2c(cccc2[N+](=O)[O-])C1=Nc1ccc(S(N)(=O)=O)cc1 (stereo unspecified)	6	-1	-2	2	13	31*
CC(=O)Oc1ccccc1C(=O)Oc1ccc(C=Nn2cnnc2)cc1	4	x	x	x	x	x
Cc1ccccc1NC1=C(Cl)C(=O)N(C2CCCCC2)C1=O	1	12	10	-1	-4	4
COc1cc(C(=O)N/N=C(\C)c2ccc(NC(=O)Cc3ccccc3)cc2)ccc1O	x	-2	95*	8	-4	4
CC(O)C(=O)NN=Cc1cccc2ccccc12 (stereo unspecified)	5	x	x	x	x	x
O=C1C(Cl)=C(N2CCCCCC2)C(=O)N1c1ccccc1Cl	2	8	-1	1	-3	-4
Cc1ccc(NC(=S)Nc2ccc3[nH]c(=O)[nH]c3c2)cc1	2	-3	99*	-5	-14	4
C=C(C)C(=O)Nc1nnc(-c2ccccc2C)s1	3	-3	x	x	6	5
Cc1cc(C(C#N)c2ccccc2F)n2ncnc2n1 (stereo unspecified)	9	5	92*	10	0	-2
ClC(/C=N/n1cnnc1)=C/c1ccccc1	x	-4	-3	1	2	32*
COc1cccc(NC(=O)CN(C)C(=O)CSCC(=O)Nc2ccc(C)cc2)c1	1	-5	99*	-3	8	x
Cc1ccc(C(=O)/C=C/c2ccco2)c(O)c1	4	-4	98*	3	2	1
C=CCNC(=S)N/N=C(\C)c1cccnc1	x	-2	83*	-5	11	-2
CC(=NNC(=O)COc1ccccc1[N+](=O)[O-])c1cccs1	4	x	x	x	x	x
CSc1ccc(NC(=O)Nc2ccc(C(=O)NCC(=O)O)cc2)cc1	x	-2	98*	-1	15	1
CSc1ccc(-c2nc(CSCC(=O)NCCCN3CCCC3=O)c(C)o2)cc1	0	-8	95*	7	-1	2
CCOC(=O)C1=C(C)NC(C)=C(C(=O)OCC)C1c1ccco1	-12	1	x	-2	-3	6
Cc1ccc(C=NNc2ccc(C(=O)O)cc2)o1	15	x	x	x	x	x
CON=C(Cn1ncc(N2CCCC2)c(Br)c1=O)c1ccc(Cl)cc1	3	x	x	x	x	x
CCN1CCN(c2ccc(N=Cc3ccccc3O)cc2)CC1	1	-1	98*	-1	-1	-2
CC(C)(C)c1ccc(C(=O)NN=Cc2ccc(OCCCF)cc2)cc1	-5	x	x	x	x	x
Cc1ccc(C(=O)CSc2cc(C)[nH]c(=O)n2)cc1	3	-3	99*	34*	5	10
CC(CCc1ccc2c(c1)OCO2)=N/N=C1/NC(=O)CC(C(=O)Nc2ccc(C(=O)O)cc2)S1 (stereo unspecified)	0	x	x	x	x	x
Cc1sc2nc(CN3CCCCC3)nc(Cl)c2c1C	2	-5	98*	-3	-1	2
